Measurements as given in ChEMBL document CHEMBL4732034, “Amino alcohol acrylonitriles as broad spectrum and tumour selective cytotoxic agents” (RSC Med Chem, 2021).

Assays:
[1] = Selectivity index, ratio of GI50 for human MCF10A cells to GI50 for human H460 cells by SRB assay; type: toxicity; conditions: MCF10A cells versus H460 cells, read-out: RatioGI50
How it was run: (§1)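 Fold selectivity is the MCF10A GI50 divided by the cancer-line GI50. Each GI50 is from the 72 h SRB assay: eight-point dose-response, day-0 optical density baseline, three to four separate replicates.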

NCI-H460 = assay: Cytotoxicity against human H460 cells assessed as growth inhibition measured after 72 hrs by SRB assay; type: functional
How it was run: (§2)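 Cancer lines were kept in DMEM with 10% FBS and glutamine at 37 °C, 5% CO2, and seeded at 2500–4000 cells per well in duplicate. Compound (from 40 mM DMSO stocks) was added 24 h after plating and left for 72 h. Cells were TCA-fixed, stained with SRB and read at 540 nm. GI50 came from an eight-point dose-response, using the change from day-0 optical density, with three to four independent replicates.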

A2780 = assay: Cytotoxicity against human A2780 cells assessed as growth inhibition measured after 72 hrs by SRB assay; type: functional; how it was run: as §2
U-87 MG = assay: Cytotoxicity against human U87 cells assessed as growth inhibition measured after 72 hrs by SRB assay; type: functional, U-87MG ATCC; how it was run: as §2
[2] = Cytotoxicity against human SJG2 cells assessed as growth inhibition measured after 72 hrs by SRB assay; type: functional; conditions: SJ-G2; how it was run: as §2
DU-145 = assay: Cytotoxicity against human DU-145 cells assessed as growth inhibition measured after 72 hrs by SRB assay; type: functional; how it was run: as §2
A-431 = assay: Cytotoxicity against human A431 cells assessed as growth inhibition measured after 72 hrs by SRB assay; type: functional; how it was run: as §2
BE(2)-C = assay: Cytotoxicity against human BE2C cells assessed as growth inhibition measured after 72 hrs by SRB assay; type: functional; how it was run: as §2
[3] = Cytotoxicity against human MCF10A cells assessed as growth inhibition measured after 72 hrs by SRB assay; type: cell-based, MCF-10A
MIA PaCa-2 = assay: Cytotoxicity against human MIA cells assessed as growth inhibition measured after 72 hrs by SRB assay; type: functional; how it was run: as §2
HT-29 = assay: Cytotoxicity against human HT29 cells assessed as growth inhibition measured after 72 hrs by SRB assay; type: functional; how it was run: as §2
MCF7 = assay: Cytotoxicity against human MCF-7 cells assessed as growth inhibition measured after 72 hrs by SRB assay; type: functional; how it was run: as §2
[4] = Selectivity index, ratio of GI50 for human MCF10A cells to GI50 for human T47D cells by SRB assay; type: toxicity; conditions: MCF10A cells versus T47D cells, read-out: RatioGI50; how it was run: as §1
[5] = Selectivity index, ratio of GI50 for human MCF10A cells to GI50 for human MCF-7 cells by SRB assay; type: toxicity; conditions: MCF10A cells versus MCF-7 cells, read-out: RatioGI50; how it was run: as §1
T47D = assay: Cytotoxicity against human T47D cells assessed as growth inhibition measured after 72 hrs by SRB assay; type: functional; how it was run: as §2
[6] = Selectivity index, ratio of GI50 for human MCF10A cells to GI50 for human MDA-MB-468 cells by SRB assay; type: toxicity; conditions: MCF10A cells versus MDA-MB-468 cells, read-out: RatioGI50; how it was run: as §1
MDA-MB-468 = assay: Cytotoxicity against human MDA-MB-468 cells assessed as growth inhibition measured after 72 hrs by SRB assay; type: functional; how it was run: as §2
[7] = molecular target: T1, Aryl hydrocarbon receptor (Homo sapiens, UniProt P35869); assay: Activation of AhR in human HT29-Lucia cells expressing secreted Lucia luciferase reporter gene assessed as increase in receptor transactivation by measuring fold increase in reporter activity at 5 uM measured after 24 hrs by luciferase reporter gene assay relative to control; type: cell-based; conditions: HT-29, human, read-out: FC
T1 sequence (P35869 whole entry): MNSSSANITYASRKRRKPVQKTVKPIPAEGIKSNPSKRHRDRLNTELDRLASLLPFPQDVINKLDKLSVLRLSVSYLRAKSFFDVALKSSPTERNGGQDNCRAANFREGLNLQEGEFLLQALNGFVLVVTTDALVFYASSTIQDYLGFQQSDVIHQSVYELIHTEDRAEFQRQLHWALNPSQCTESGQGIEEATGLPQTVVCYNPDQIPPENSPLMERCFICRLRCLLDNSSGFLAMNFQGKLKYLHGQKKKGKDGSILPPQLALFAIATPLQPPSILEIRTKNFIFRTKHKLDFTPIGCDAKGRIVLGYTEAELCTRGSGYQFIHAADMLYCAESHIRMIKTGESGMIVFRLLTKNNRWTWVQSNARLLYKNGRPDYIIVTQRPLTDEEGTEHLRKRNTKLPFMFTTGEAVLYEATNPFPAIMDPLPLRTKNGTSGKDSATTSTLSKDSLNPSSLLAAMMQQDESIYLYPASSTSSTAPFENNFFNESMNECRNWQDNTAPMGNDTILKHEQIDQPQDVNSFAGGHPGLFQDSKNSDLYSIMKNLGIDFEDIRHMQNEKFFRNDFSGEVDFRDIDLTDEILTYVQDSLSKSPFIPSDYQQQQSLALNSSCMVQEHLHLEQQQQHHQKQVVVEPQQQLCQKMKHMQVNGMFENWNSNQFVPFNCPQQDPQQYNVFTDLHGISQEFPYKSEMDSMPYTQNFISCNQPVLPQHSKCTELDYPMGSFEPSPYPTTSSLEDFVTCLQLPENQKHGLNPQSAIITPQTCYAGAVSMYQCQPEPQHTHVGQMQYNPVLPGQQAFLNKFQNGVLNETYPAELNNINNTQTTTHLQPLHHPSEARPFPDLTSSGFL
How it was run: (§3)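 HT29-Lucia cells (stable secreted Lucia luciferase reporter under a minimal promoter with the human CYP1A1 regulatory sequence, six DREs) were grown without antibiotics for 24 h before compound addition. At 24 and 48 h, supernatant was read by luminescence with QUANTI-Luc. Assays were run twice, and values are fold-change versus DMSO-treated cells. FICZ and CH223191 (5 μM) were included as controls.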

[8] = molecular target: T1, Aryl hydrocarbon receptor; assay: Activation of AhR in human HT29-Lucia cells expressing secreted Lucia luciferase reporter gene assessed as increase in receptor transactivation by measuring fold increase in reporter activity at 5 uM measured after 48 hrs by luciferase reporter gene assay relative to control; type: cell-based; conditions: HT-29, human, read-out: FC; how it was run: as §3
[9] = Selectivity index, ratio of GI50 for human MCF10A cells to GI50 for human A2780 cells by SRB assay; type: toxicity; conditions: MCF10A cells versus A2780 cells, read-out: RatioGI50; how it was run: as §1
[10] = molecular target: T1, Aryl hydrocarbon receptor; assay: Activation of AhR in human HT29-Lucia cells expressing secreted Lucia luciferase reporter gene assessed as increase in receptor transactivation by measuring fold increase in reporter activity at 25 uM measured after 48 hrs by luciferase reporter gene assay relative to control; type: cell-based; conditions: HT-29, human, read-out: FC; how it was run: as §3
CYP1A1 = molecular target: T2, CYP1A1 (Homo sapiens, UniProt P35869); assay: Activation of AhR in human MDA-MB-468 cells assessed as fold increase in CYP1A1 mRNA expression at 5 uM measured after 8 hrs by qPCR assay relative to control; type: cell-based; conditions: read-out: FC
T2 sequence (P35869 whole entry): T1 sequence (P35869 whole entry)
How it was run: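 MDA-MB-468 cells were exposed for 8 h, then total RNA was extracted. CYP1A1 was quantified by qPCR with β2M as reference: 95 °C for 5 min, then 40 cycles of 95 °C for 5 s and 60 °C for 10 s. Fold change was calculated by the comparative Ct method.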

[11] = molecular target: T1, Aryl hydrocarbon receptor; assay: Activation of AhR in human HT29-Lucia cells expressing secreted Lucia luciferase reporter gene assessed as increase in receptor transactivation by measuring fold increase in reporter activity at 25 uM measured after 24 hrs by luciferase reporter gene assay relative to control; type: cell-based; conditions: HT-29, human, read-out: FC; how it was run: as §3

Row | SMILES | GI50 (NCI-H460) [µM] | GI50 (A2780) [µM] | GI50 (U-87 MG) [µM] | GI50 [2] [µM] | GI50 (DU-145) [µM] | GI50 (A-431) [µM] | GI50 (BE(2)-C) [µM] | GI50 at 72 h [3] [µM] | GI50 (MIA PaCa-2) [µM] | GI50 (HT-29) [µM] | GI50 (MCF7) [µM] | also measured
1 | N#C/C(=C\c1ccc(OCC(O)CN2CCN(c3ccccc3F)CC2)cc1)c1ccc(Cl)c(Cl)c1 (racemic) | 1.6 | 17 | 20 | 18 | 18 | 14 | 21 | 15 | 24 | 5.4 | 11 | selectivity ratio [1]: 9.3
2 | CC(=O)N1CCN(CC(O)COc2ccc(/C=C(\C#N)c3ccc(Cl)c(Cl)c3)cc2)CC1 (racemic) | 14 | 6.9 | 21 | 13 | 15 | 10 | 11 | 16 | 16 | 8.6 | 5.3 | selectivity ratio [4]: 2.3; selectivity ratio [5]: 3; GI50 (T47D): 6.8 µM; selectivity ratio [6]: 2.7; GI50 (MDA-MB-468): 5.9 µM
3 | Cc1ccccc1/N=N/c1ccc(NC(=O)c2ccnn2C)c(C)c1 | – | – | – | – | – | – | – | – | – | – | – | fold induction at 5 µM [7]: 0.69; fold induction at 5 µM [8]: 0.59
4 | O=Cc1c2[nH]c3ccccc3c2cc2[nH]c3ccccc3c12 | – | – | – | – | – | – | – | – | – | – | – | fold induction at 5 µM [7]: 2.85; fold induction at 5 µM [8]: 4.82
5 | N#C/C(=C\c1ccc(OCC(O)CNc2ccccc2)cc1)c1ccc(Cl)c(Cl)c1 (racemic) | 14 | 4.4 | 26 | 18 | 22 | 16 | 13 | 18 | 17 | 10 | 13 | selectivity ratio [9]: 4
6 | N#C/C(=C\c1ccc(OCC(O)CN2CCN(c3ccc(C#N)cc3)CC2)cc1)c1ccc(Cl)c(Cl)c1 (racemic) | > 50 | 15 | > 50 | > 50 | 17 | 20 | 31 | 47 | > 50 | 50 | 5.8 | fold induction at 25 µM [10]: 1.84; fold induction at 8 h, 5 µM (CYP1A1): 7.6; fold induction at 25 µM [11]: 1.69; selectivity ratio [4]: 20; selectivity ratio [5]: 8.1; GI50 (T47D): 2.3 µM; selectivity ratio [6]: 7.8; GI50 (MDA-MB-468): 6 µM
7 | N#C/C(=C\c1ccc(OCC(O)CN2CCN(c3ccc(Br)cc3)CC2)cc1)c1ccc(Cl)c(Cl)c1 (racemic) | > 50 | 14 | > 50 | 21 | 31 | > 50 | 40 | 49 | 57 | 16 | 24 | selectivity ratio [9]: 3.5
